# Reference: the RNAGym collection of RNA variant scans (doi:10.1126/science.aae0568)
# Fewer inactive variants are shown than the library holds.
# B1: tRNA (parent)
# chain: GUUCCGUUGGCGUAAUGGUAACGCGUCUCCCUCCUAAGGAGAAGACUGCGGGUUCGAGUCCCGUACGGAACG
# Variants of: B1
# Assay: yeast fitness relative to wild type (ratio to wild type); higher = fitter; tRNA-Arg(CCU), competitive growth, 37 C, YPD
# Outline: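 Variants of the tRNA-Arg(CCU) gene, chemically synthesised with a 3% per-site mutation rate at 69 sites, were placed at the native genomic locus in Saccharomyces cerevisiae. The pooled strains were competed in YPD at 37°C for 24 hours in six parallel replicates. Gene amplicons from the start population and from each end population were read by 100-nucleotide paired-end sequencing. Darwinian fitness relative to wild type came from changes in genotype frequencies; genotypes needed ≥ 100 starting reads, and estimates < 0.5 were set to 0.5.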
row,Variant,yeast fitness
1,A15U G38C C46U A69U A70G,≤ 0.5
2,A15U C27A C49G U64A,0.639
3,A15U A21C C29A U32A,0.728
4,A15U C31G C33G A42U,≤ 0.5
5,A15U A45G,0.732
6,A15U A45U,0.593
7,A15U A36G C55G G56A,0.535
8,A15U C31A U54C,≤ 0.5
9,A15U C22G C31U A57C,≤ 0.5
10,A15U G58C,0.916
11,A15U G58A,1
12,A15G U16C C29G G41A,0.599
13,A15U C24G A45G G52A U54A,≤ 0.5
14,A15U A45U G68C A70U,≤ 0.5
15,A15U A20C G23A G50C,0.577
16,A15U C22G G48C G63C A70C,≤ 0.5
17,A15U G17C A45U C49G,≤ 0.5
18,A15U G18C C29G,0.571
19,A15G U16A G38C C62G G68A,≤ 0.5
20,A15U G25A G44C G67U,0.522
21,A15U C31G C34U A40C,0.531
22,A15G U19C A37U,0.622
23,A15G U26C U32A C34U G38C G51A A57C C66U,≤ 0.5
24,A15U A36U G48C C66U,≤ 0.5

row,Variant,yeast fitness
1,A15U C27G U59C,≤ 0.5
2,A15U G38C G51C A70C,≤ 0.5
3,A15U C24G C62U A69U,≤ 0.5
4,A15G U19C C46G C55U,≤ 0.5
5,A15U C34G A37G A40C,0.59
6,A15U C27U C49U,0.655
7,A15G U16A,0.919
8,A15G U16C,0.927
9,A15U C29A G50C,≤ 0.5
10,A15U A37G A65C,≤ 0.5
11,A15G U35A A57G G58U C62G,≤ 0.5
12,A15U C22U G44C A65G,≤ 0.5
13,A15U A40U G52A,≤ 0.5
14,A15U A21C G52A,≤ 0.5
15,A15U G25C,0.583
16,A15U G25A G44C,0.566
17,A15U A20G G63C,0.555
18,A15U C61A,0.571
19,A15U C61U,0.673
20,A15U C61G,0.582
21,A15G U16A U19C C30U G52C,≤ 0.5
22,A15U G17A,0.707
23,A15U G18C A36G A37C G50A,≤ 0.5
24,A15U C34A G39C A40C G56C C61G C62G G68C,0.533

row,Variant,yeast fitness
1,A15U G18C C55U A69C,≤ 0.5
2,A15G U32C,0.983
3,A15U G23C C29U G50A,0.616
4,A15U C49G,0.671
5,A15U A43U C46G C61A,≤ 0.5
6,A15U C31U U35A A36C U53A,0.625
7,A15G U26G G41C A43C C66A,≤ 0.5
8,A15U G23A A40C A57G C61U A65C,0.629
9,A15G G56C C61U,≤ 0.5
10,A15G U47G A69C,≤ 0.5
11,A15U C24G A42C A43C,≤ 0.5
12,A15G U28C C30U A69U,0.633
13,A15U C60G A65U,≤ 0.5
14,A15U A20C C34A G68C,≤ 0.5
15,A15U C33G G52A A65G,≤ 0.5
16,A15U A42C,0.787
17,A15U A21G,0.785
18,A15U C27U G39A G48A,≤ 0.5
19,A15G U26A G41A U64A A70C,≤ 0.5
20,A15U C46A U53A A69G,≤ 0.5
21,A15U C22G A69U,0.608
22,A15G U54G,0.612
23,A15G U54C,0.905
24,A15G U54A,0.648

row,Variant,yeast fitness
1,A15U C24G G68A,≤ 0.5
2,A15U C31U,0.707
3,A15U C31A,0.588
4,A15U C31G,0.676
5,A15U C24G U53A U64A,≤ 0.5
6,A15U C29G C31G C60U,0.675
7,A15G G56C,0.651
8,A15G U32A G38A G52A C66U,≤ 0.5
9,A15U G52C G68A,≤ 0.5
10,A15U A45U A69C,0.647
11,A15U G58A C66G,0.943
12,A15G U26C G63A,≤ 0.5
13,A15U A40U C61U A70G,0.718
14,A15U C29A C34G,≤ 0.5
15,A15U A45C C49U,0.618
16,A15U A20G U28A C33G,≤ 0.5
17,A15U A36G G51C C55G,≤ 0.5
18,A15U G23C A40U G63C,≤ 0.5
19,A15U C24G A42C C66A,0.59
20,A15U C33G C34G A45U G51A,≤ 0.5
21,A15U G17C A37U,≤ 0.5
22,A15U C24G G56A,≤ 0.5
23,A15G U28C A37C,≤ 0.5
24,A15U C22A A43G G51C,≤ 0.5

row,Variant,yeast fitness
1,A15U A36U A40U G68C,0.643
2,A15U G39C,0.597
3,A15U A36G A37U A65U,≤ 0.5
4,A15G U32G A43C,≤ 0.5
5,A15U C33G G50A,0.625
6,A15U C22A,0.738
7,A15U C22G,0.67
8,A15U C22U,0.743
9,A15G U19A U28A G63A,≤ 0.5
10,A15U G48C,0.669
11,A15U C24A G25A U47C G52C C62U C66A A70C,≤ 0.5
12,A15G U32A G52C G68A,≤ 0.5
13,A15U C33G,0.551
14,A15U C27A A65C A69C,0.577
15,A15U G23A G68C,≤ 0.5
16,A15U A20G G41C C60U G67A,≤ 0.5
17,A15G U47G G56A,≤ 0.5
18,A15U A21C C49A,≤ 0.5
19,A15U C24G U32C A42C A43C,≤ 0.5
20,A15U C33U U64G A70C,≤ 0.5
21,A15U G23C C33A G67C,≤ 0.5
22,A15U A37U C49G A65G,≤ 0.5
23,A15U C46U,0.978
24,A15U C46A,0.719

row,Variant,yeast fitness
1,A15U C46G,0.825
2,A15U A43C G48A G68C,≤ 0.5
3,A15U G50C C60U,≤ 0.5
4,A15U G18A C27U U35C G41A C49U U53A,0.603
5,A15U G23C A37G,≤ 0.5
6,A15U C31U G52A,0.576
7,A15U G18A A37G G50A,≤ 0.5
8,A15U C22G C31U A65U A69U,≤ 0.5
9,A15U C22G C31U C60A,≤ 0.5
10,A15U C55G U64C A65C,≤ 0.5
11,A15U A45C C49G G58C,≤ 0.5
12,A15U C34G A37G A40C U64C,≤ 0.5
13,A15U A20G G52C A65U G67C,≤ 0.5
14,A15U C24A G25A U47C G52C,≤ 0.5
15,A15U G38C A43C,≤ 0.5
16,A15U C22G C31U U64A G68C A70U,≤ 0.5
17,A15U A20C G50C,≤ 0.5
18,A15U C30U A40G C55U,0.653
19,A15U G67A A69U,0.558
20,A15U A20C G67U,0.605
21,A15U G23U C24G,≤ 0.5
22,A15G U54A C61U,0.57
23,A15G U16A A20G U28A C30A C33A A36U A69C,≤ 0.5
24,A15U C46U U54C,0.684

row,Variant,yeast fitness
1,A15U C30U G52A A65U,≤ 0.5
2,A15U G18A C27G G56C G68C,≤ 0.5
3,A15U G25A A36U,0.586
4,A15U G25C C49G U59G,≤ 0.5
5,A15U A43U G48A G68C,≤ 0.5
6,A15U C33A A37G U53C,0.668
7,A15G G68U,0.782
8,A15G G68C,0.648
9,A15G U53C C61G,≤ 0.5
10,A15U C22G A70C,≤ 0.5
11,A15G G63C A65G,0.543
12,A15U C66G,0.671
13,A15G G51A A65U,≤ 0.5
14,A15U G25C A57G,≤ 0.5
15,A15U A21G C31G C49A,≤ 0.5
16,A15U G25C C61G,≤ 0.5
17,A15U C29A C49G A69U,≤ 0.5
18,A15U C34U G41C A69G,≤ 0.5
19,A15U C66U A70U,0.604
20,A15U C22G C31G U32G,0.626
21,A15G G63C A69U,0.651
22,A15U C27A,0.593
23,A15U C27U,0.699
